Experimental findings from ChEMBL document CHEMBL1212832, “Antiprotozoal steroidal saponins from the marine sponge Pandaros acanthifolium” (J Nat Prod, 2010) are described below.

Series [1] concerns the target T1, Fatty acid synthase (Plasmodium falciparum) (UniProt Q965D7).
T1 sequence (whole entry): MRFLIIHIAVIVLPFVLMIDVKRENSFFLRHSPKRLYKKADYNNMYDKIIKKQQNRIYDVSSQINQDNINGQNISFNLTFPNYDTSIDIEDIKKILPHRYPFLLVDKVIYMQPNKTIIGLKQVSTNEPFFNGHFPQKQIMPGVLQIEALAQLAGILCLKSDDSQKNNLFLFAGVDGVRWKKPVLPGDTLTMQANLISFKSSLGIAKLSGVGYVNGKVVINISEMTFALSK
The series is described as follows: Inhibition of Plasmodium falciparum recombinant FabZ at 20 ug/mL by spectrophotometric analysis.

A short description of series [2]: Inhibition of Plasmodium falciparum recombinant FabI at 20 ug/mL by spectrophotometric analysis.
Series [3] deals with T2, 3-oxoacyl-acyl-carrier protein reductase (Plasmodium falciparum) (UniProt Q965D6).
T2 sequence (whole entry): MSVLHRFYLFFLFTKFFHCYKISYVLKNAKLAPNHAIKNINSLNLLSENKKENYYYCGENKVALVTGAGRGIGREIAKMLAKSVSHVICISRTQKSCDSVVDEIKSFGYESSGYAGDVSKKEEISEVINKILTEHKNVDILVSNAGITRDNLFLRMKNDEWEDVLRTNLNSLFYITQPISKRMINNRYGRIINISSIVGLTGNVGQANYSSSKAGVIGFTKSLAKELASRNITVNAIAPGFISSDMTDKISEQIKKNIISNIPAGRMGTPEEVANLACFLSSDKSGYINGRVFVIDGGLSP
The series can be described thus: Inhibition of Plasmodium falciparum recombinant FabG at 20 ug/mL by spectrophotometric analysis.

Another series concerns Trypanosoma cruzi. The series can be described thus: Trypanocidal activity against trypomastigote form of Trypanosoma cruzi Tulahuen infected in rat L6 cells after 96 hrs. It is filed as functional, organism-based. The conditions noted are these: L6, 96 h. In outline: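 L6 cells seeded at 2000 per well in RPMI 1640 with 10% FBS, 2 mM L-glutamine; after 24 h, 5000 trypomastigotes of the LacZ-expressing C2C4 line added. After 48 h, medium replaced with seven 3-fold dilutions (90–0.12 µg/mL) for 96 h.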

Another series deals with Plasmodium falciparum. The series can be described thus: Antimalarial activity against chloroquine and pyrimethamine-resistant Plasmodium falciparum K1 assessed as inhibition of [3H]hypoxanthine incorporation after 48 hrs by scintillation counting. The class given is functional, organism-based. The essentials:
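K1 strain (chloroquine- and pyrimethamine-resistant) cultured in RPMI 1640 with 5% Albumax II, 0.2% w/v glucose, 0.03% L-glutamine. Two-fold dilution series from DMSO stocks, final DMSO ≤0.25%. 48 h at 37 °C, then 0.1 µCi [3H]-hypoxanthine added and incubated 24 h more. Freeze-stopped at -80 °C, harvested onto glass fiber filters, scintillation counted. IC50 calculated. Chloroquine as standard.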

A further series concerns L6. The series can be described thus: Cytotoxicity against rat L6 cells after 72 hrs by Alamar blue assay. The class given is cell-based. Particulars: l6, 72 h. In outline:
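4 × 10^4 L6 cells per well in RPMI 1640 with 10% FBS and L-glutamine, exposed 72 h to seven 3-fold dilutions (90–0.12 µg/mL). Resazurin (Alamar Blue) added for 2 h, fluorescence read at ex 536/em 588 nm.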

Series [4] relates to Trypanosoma brucei rhodesiense. The series can be described thus: Trypanocidal activity against Trypanosoma brucei rhodesiense STIB 900 after 72 hrs. Particulars: STIB 900, 72 h. The class given is functional, organism-based. The essentials: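 Bloodstream forms (10^4 per well) in MEM with 25 mM HEPES, extra glucose, non-essential amino acids, 2-mercaptoethanol, pyruvate and 15% heat-inactivated horse serum; seven 3-fold dilutions from 90 to 0.12 µg/mL, 72 h at 37 °C, 5% CO2. Resazurin added for 2–4 h, fluorescence at ex 536/em 588 nm; melarsoprol as standard.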

A further series concerns Leishmania donovani. The series can be described thus: Antileishmanial activity against Leishmania donovani (MHOM/ET/67/L82) amastigotes after 72 hrs. The class given is functional, organism-based. The conditions noted are these: MHOM/ET/67/L82, 72 h.

The source made the active and inactive calls. The rule behind the calls is not given here.

For the molecule `CC[C@@H](C(=O)C[C@@H](C)C1=C(O)C(=O)[C@@H]2[C@@H]3CC[C@H]4C[C@@H](O[C@@H]5O[C@H](C(=O)O)[C@@H](O)[C@H](O)[C@H]5O)CC[C@]4(C)[C@H]3CC[C@]12C)C(C)C`, the outcome in series [1], in series [2] and in series [3] was inactive.
The molecule `O=C(Cn1ccnc1[N+](=O)[O-])NCc1ccccc1` [BENZNIDAZOLE] came in with an IC50 with Trypanosoma cruzi of 2.64 µM.
As to `CC[C@@H](C(=O)C[C@@H](C)C1=C(O)C(=O)[C@@H]2[C@@H]3CC[C@H]4C[C@@H](O[C@@H]5O[C@H](C(=O)OC)[C@@H](O)[C@H](O)[C@H]5O[C@@H]5O[C@H](CO)[C@@H](O)[C@H](O)[C@H]5O)CC[C@]4(C)[C@H]3CC[C@]12C)C(C)C` [METHYL ESTER PANDAROSIDE A], the outcome in series [1], in series [2] and in series [3] was inactive. Moreover, the IC50 in the series on Trypanosoma cruzi was above 120 µM; in the series with Plasmodium falciparum, above 25 µM; in series [4], 114 µM; in the series with Leishmania donovani, 66.3 µM. In the series on L6, this molecule came in with an Activity above 120 µM.
As for `COC(=O)[C@H]1O[C@@H](O[C@H]2CC[C@@]3(C)[C@@H](CC[C@H]4[C@H]5C(=O)C(O)=C([C@H](C)CC(=O)CC(C)C)[C@@]5(C)CC[C@@H]43)C2)[C@H](O[C@@H]2O[C@H](CO)[C@@H](O)[C@H](O)[C@H]2O)[C@@H](O)[C@@H]1O` [METHYL ESTER PANDAROSIDE C], the outcome in series [1], in series [2] and in series [3] was inactive. Also, the IC50 in the series on Trypanosoma cruzi is 100 µM; in the series with Plasmodium falciparum, above 25 µM; in series [4], 61.4 µM; in the series on Leishmania donovani, 44.2 µM. This molecule showed an Activity with L6 above 120 µM.
Regarding `COC(=O)[C@H]1O[C@@H](O[C@H]2CC[C@@]3(C)[C@@H](CC[C@H]4[C@H]5C(=O)C(O)=C([C@H](C)CC(=O)CC(C)C)[C@@]5(C)CC[C@@H]43)C2)[C@H](O)[C@@H](O)[C@@H]1O` [METHYL ESTER PANDAROSIDE D], the result in series [1], in series [2] and in series [3] was inactive. Besides, the IC50 in the series with Trypanosoma cruzi amounted to 21.6 µM; with Plasmodium falciparum, 5.1 µM; in series [4], 40.4 µM; in the series on Leishmania donovani, 13.7 µM. This molecule also yielded an Activity in the series on L6 of 106 µM.
As to `C=C(C(=O)C[C@@H](C)C1=C(O)C(=O)[C@@H]2C3=C(CC[C@]12C)[C@@]1(C)CC[C@H](O[C@@H]2O[C@H](C(=O)OC)[C@@H](O)[C@H](O[C@@H]4OC[C@@H](O)[C@H](O)[C@H]4O)[C@H]2O)C[C@@H]1CC3)C(C)C` [METHYL ESTER PANDAROSIDE E], the result in series [1], in series [2] and in series [3] was inactive. Besides, the IC50 with Trypanosoma cruzi turned out to be 61.9 µM; with Plasmodium falciparum it was 5.9 µM; in series [4], 14.3 µM; with Leishmania donovani, 41.3 µM. The Activity in the series on L6 was found to be 76.9 µM.
On to `COC(=O)[C@H]1O[C@@H](O[C@H]2CC[C@]3(C)C4=C(CC[C@H]3C2)[C@H]2C(=O)C(O)=C([C@H](C)CC(=O)[C@H](C)C(C)C)[C@@]2(C)CC4)[C@H](O)[C@@H](O[C@@H]2OC[C@@H](O)[C@H](O)[C@H]2O)[C@@H]1O` [METHYL ESTER PANDAROSIDE F], for which the outcome in series [1], in series [2] and in series [3] was inactive. Also, the IC50 was found to be 25.1 µM in the series with Trypanosoma cruzi, 9.9 µM with Plasmodium falciparum, 54.4 µM in series [4] and 26.8 µM in the series with Leishmania donovani. In addition, in the series with L6, the Activity was 42.1 µM.
Turning to `CC[C@@H](C(=O)C[C@@H](C)C1=C(O)C(=O)[C@@H]2[C@@H]3CC[C@H]4C[C@@H](O[C@@H]5O[C@H](C(=O)OC)[C@@H](O)[C@H](O[C@@H]6OC[C@@H](O)[C@H](O)[C@H]6O)[C@H]5O)CC[C@]4(C)[C@H]3CC[C@]12C)C(C)C` [METHYL ESTER PANDAROSIDE H], the result in series [1], in series [2] and in series [3] was inactive. Also, the IC50 with Trypanosoma cruzi amounted to 36.1 µM; in the series with Plasmodium falciparum, 10.2 µM; in series [4], 19.9 µM; in the series with Leishmania donovani, 16.5 µM. In addition, the Activity with L6 came out at 43.3 µM.
In the case of `CC[C@@H](C(=O)C[C@@H](C)C1=C(O)C(=O)[C@@H]2[C@@H]3CC[C@H]4C[C@@H](O[C@@H]5O[C@H](C(=O)OC)[C@@H](O[C@H]6O[C@H](C)[C@@H](O)[C@H](O)[C@@H]6O)[C@H](O)[C@H]5O)CC[C@]4(C)[C@H]3CC[C@]12C)C(C)C` [METHYL ESTER PANDAROSIDE I], the outcome in series [1], in series [2] and in series [3] was inactive. For the same molecule, the IC50 in the series with Trypanosoma cruzi turned out to be 21.7 µM; in the series on Plasmodium falciparum, 13 µM; in series [4] it was 27.2 µM; in the series with Leishmania donovani, 28.7 µM. In the series on L6, this molecule yielded an Activity of 59.6 µM.
With `CC[C@@H](C(=O)C[C@@H](C)C1=C(O)C(=O)[C@@H]2[C@@H]3CC[C@H]4C[C@@H](O[C@@H]5O[C@H](C(=O)O)[C@@H](O)[C@H](O)[C@H]5O[C@@H]5O[C@H](CO)[C@@H](O)[C@H](O)[C@H]5O)CC[C@]4(C)[C@H]3CC[C@]12C)C(C)C` [PANDAROSIDE A], the outcome in series [1], in series [2] and in series [3] was inactive. Further, the half-inhibitory concentration (IC50) in the series on Trypanosoma cruzi was 52.2 µM; in the series with Plasmodium falciparum, 17.6 µM; in series [4] it was 9.1 µM; with Leishmania donovani, 19.7 µM. Besides, the Activity with L6 is 48.9 µM.
As for `CC(C)CC(=O)C[C@@H](C)C1=C(O)C(=O)[C@@H]2[C@@H]3CC[C@H]4C[C@@H](O[C@@H]5O[C@H](C(=O)O)[C@@H](O)[C@H](O)[C@H]5O[C@@H]5O[C@H](CO)[C@@H](O)[C@H](O)[C@H]5O)CC[C@]4(C)[C@H]3CC[C@]12C` [PANDAROSIDE C], the outcome in series [1], in series [2] and in series [3] was inactive. For the same molecule, the IC50 was above 120 µM in the series on Trypanosoma cruzi, above 25 µM with Plasmodium falciparum, 66.4 µM in series [4] and above 120 µM with Leishmania donovani. The molecule further yielded an Activity with L6 above 120 µM.
As for `CC(C)CC(=O)C[C@@H](C)C1=C(O)C(=O)[C@@H]2[C@@H]3CC[C@H]4C[C@@H](O[C@@H]5O[C@H](C(=O)O)[C@@H](O)[C@H](O)[C@H]5O)CC[C@]4(C)[C@H]3CC[C@]12C` [PANDAROSIDE D], the result in series [1], in series [2] and in series [3] was inactive. Moreover, the IC50 in the series with Trypanosoma cruzi is 80.8 µM; in the series on Plasmodium falciparum it was 13.5 µM; in series [4], 15.3 µM; in the series with Leishmania donovani it was 31 µM. This molecule also came in with an Activity in the series on L6 of 96.6 µM.
As for `COc1cc([C@@H]2c3cc4c(cc3[C@H](O)[C@H]3COC(=O)[C@H]23)OCO4)cc(OC)c1OC` [PODOFILOX], the Activity in the series with L6 came to 0.012 µM.

By IC50 is commonly meant the concentration that gives 50% inhibition.
